# Measurements from ChEMBL document CHEMBL4689842, “EUbOPEN Chemogenomics Library wave 1” (2021).
# Where “and” joins values, the source holds several entries; their conditions need not be identical. Equal entries are not always repeated.
# Tested on: U2OS
# Test: Multiplex assay against U2OS
# Assay type: toxicity, cell-based
# Conditions: human
# Procedure, shortened: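 Compound was added to live cells that had been stained at seeding with Hoechst33342, BioTracker Green Microtubule Cytoskeleton Dye, MitoTracker Red and Annexin V Alexa Fluor 680, and imaging followed on a CQ1 microscope at 37°C and 5% CO2. CellPathfinder machine-learning gating divided cells into Hoechst high-intensity objects or normal cells, normal cells into healthy, pyknosed or fragmented nuclei, and pyknosed cells into mitotic or apoptotic. Tubulin, mitochondrial-mass and membrane-permeability phenotypes are per cents of healthy-nucleus cells.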
# [1] = 12 h, 1 µM, compound concentration 1 uM, replicate 1
# [2] = 12 h, 1 µM, compound concentration 1 uM, replicate 2
# [3] = 12 h, 10 µM, compound concentration 10 uM, replicate 1
# [4] = 12 h, 10 µM, compound concentration 10 uM, replicate 2
# [5] = 24 h, 1 µM, compound concentration 1 uM, replicate 1
# [6] = 24 h, 1 µM, compound concentration 1 uM, replicate 2
# [7] = 24 h, 10 µM, compound concentration 10 uM, replicate 1
# [8] = 24 h, 10 µM, compound concentration 10 uM, replicate 2
compound,measurement,setting,value
CC(=O)O[C@H]1C(=O)[C@@]2(C)[C@H]([C@H](OC(=O)c3ccccc3)[C@]3(O)C[C@H](OC(=O)[C@H](O)[C@@H](NC(=O)c4ccccc4)c4ccccc4)C(C)=C1C3(C)C)[C@]1(OC(C)=O)CO[C@@H]1C[C@@H]2O [PACLITAXEL],Population Fragmented Nuclei (%),[1],6% and 4%
same,Population Healthy Nuclei (%),[1],86% and 92%
same,Population Hoechst High Intensity Objects (%),[1],3% and 2%
same,Population Membrane Permeable-Phenotype (%),[1],15% and 11%
same,Population Mitochondria Different-Phenotype (%),[1],21% and 22%
same,Population Mitotic Cells (%),[1],33% and 80%
same,Population Normal (%),[1],96% and 97%
same,Population Pyknosed Nuclei (%),[1],7% and 3%
same,Population Tubulin-Different-Phenotype (%),[1],32% and 25%
same,Population Apoptotic (%),[2],6% and 8%
same,Population Fragmented Nuclei (%),[2],7%
same,Population Healthy Nuclei (%),[2],81% and 84%
same,Population Hoechst High Intensity Objects (%),[2],10% and 11%
same,Population Membrane Permeable-Phenotype (%),[2],14% and 7%
same,Population Mitochondria Different-Phenotype (%),[2],24% and 30%
same,Population Mitotic Cells (%),[2],93% and 91%
same,Population Normal (%),[2],90% and 88%
same,Population Pyknosed Nuclei (%),[2],10% and 8%
same,Population Tubulin-Different-Phenotype (%),[2],33%
same,Population Apoptotic (%),[3],30% and 77% and 26%
same,Population Fragmented Nuclei (%),[3],3% and 5% and 4% and 2%
same,Population Healthy Nuclei (%),[3],91% and 89%
same,Population Hoechst High Intensity Objects (%),[3],3% [middle of 4 runs]
same,Population Membrane Permeable-Phenotype (%),[3],11% and 7%
same,Population Mitochondria Different-Phenotype (%),[3],19% and 25%
same,Population Normal (%),[3],96% and 95% and 99% and 98%
same,Population Pyknosed Nuclei (%),[3],5%
same,Population Tubulin-Different-Phenotype (%),[3],41% and 30% and 39%
same,Population Fragmented Nuclei (%),[4],10% and 6%
same,Population Healthy Nuclei (%),[4],81% and 88% and 83% and 87%
same,Population Hoechst High Intensity Objects (%),[4],12% and 9% and 11%
same,Population Membrane Permeable-Phenotype (%),[4],12% and 9% and 8% and 6%
same,Population Mitochondria Different-Phenotype (%),[4],28% and 20% and 33%
same,Population Mitotic Cells (%),[4],77% [middle of 4 runs]
same,Population Normal (%),[4],87% and 90% and 88%
same,Population Pyknosed Nuclei (%),[4],8% and 6% and 2%
same,Population Tubulin-Different-Phenotype (%),[4],28% and 26% and 31%
same,Population Fragmented Nuclei (%),[5],4%
same,Population Healthy Nuclei (%),[5],93% and 90%
same,Population Hoechst High Intensity Objects (%),[5],1% and 3%
same,Population Membrane Permeable-Phenotype (%),[5],10% and 3%
same,Population Mitochondria Different-Phenotype (%),[5],19% and 15%
same,Population Mitotic Cells (%),[5],40% and 83%
same,Population Normal (%),[5],98% and 96%
same,Population Pyknosed Nuclei (%),[5],2% and 5%
same,Population Tubulin-Different-Phenotype (%),[5],35%
same,Population Apoptotic (%),[6],38% and 33%
same,Population Fragmented Nuclei (%),[6],5%
same,Population Healthy Nuclei (%),[6],87% and 91%
same,Population Hoechst High Intensity Objects (%),[6],6% and 7%
same,Population Membrane Permeable-Phenotype (%),[6],12% and 9%
same,Population Mitochondria Different-Phenotype (%),[6],23% and 26%
same,Population Mitotic Cells (%),[6],61% and 66%
same,Population Normal (%),[6],93% and 92%
same,Population Pyknosed Nuclei (%),[6],6% and 4%
same,Population Tubulin-Different-Phenotype (%),[6],37% and 33%
same,Population Apoptotic (%),[7],37% and 21%
same,Population Fragmented Nuclei (%),[7],3% and 2%
same,Population Healthy Nuclei (%),[7],94% and 91% and 93%
same,Population Hoechst High Intensity Objects (%),[7],2% and 1%
same,Population Membrane Permeable-Phenotype (%),[7],6% and 4%
same,Population Mitochondria Different-Phenotype (%),[7],26% and 17% and 29%
same,Population Mitotic Cells (%),[7],62% and 78%
same,Population Normal (%),[7],97% and 98%
same,Population Pyknosed Nuclei (%),[7],2% and 4% and 5%
same,Population Tubulin-Different-Phenotype (%),[7],50% and 38% and 34% and 37%
same,Population Apoptotic (%),[8],50% [middle of 4 runs]
same,Population Fragmented Nuclei (%),[8],10% and 5% and 7%
same,Population Healthy Nuclei (%),[8],81% and 86% and 85%
same,Population Hoechst High Intensity Objects (%),[8],5% and 3% and 4% and 9%
same,Population Mitochondria Different-Phenotype (%),[8],32% [middle of 4 runs]
same,Population Mitotic Cells (%),[8],45% and 66% and 50% and 64%
same,Population Normal (%),[8],94% and 96% and 95% and 90%
same,Population Pyknosed Nuclei (%),[8],8% and 3% and 6%
same,Population Tubulin-Different-Phenotype (%),[8],31% and 26% and 27%
